Reference: ChEMBL document CHEMBL1124387, “Cardiotonic agents. 9. Synthesis and biological evaluation of a series of (E)-4,5-dihydro-6-[2-[4-(1H-imidazol-1-yl)phenyl]ethenyl]-3 (2H)-pyridazinones: a novel class of compounds with positive inotropic, antithrombotic, and vasodilatory activities for the treatment of congestive heart failure” (J Med Chem, 1989)
Values joined by “and” are separate entries in the source; they are usually repeats but may differ in a detail not shown here. Equal entries are not always repeated.

Assays:
Canis familiaris [1] = organism: Canis familiaris; test: 50% increase in myocardial contractility (dP/dT max) in dogs; assay type: functional, Canis lupus familiaris, Myocardium
In short: (§1)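 Acutely instrumented anesthetized dogs (n = 6), 30-min control period. Compound in 0.9% saline, or dilute HCl diluted with saline, at 0.1 mL/kg iv over 1 min. At least four ascending half-log doses, 10 min apart, one compound per animal. Recorded: LV dP/dtmax, heart rate, aortic pressure and forelimb resistance. Values are maximum response from control average ± SEM.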

Homo sapiens [2] = organism: Homo sapiens; test: In vitro inhibition of ADP stimulated platelet aggregation in human thrombocyte enriched plasma; assay type: functional
In short: (§2)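 Human platelet-rich plasma from aspirin/NSAID-free donors, adjusted to 250 000 platelets/μL with platelet-poor plasma. Drug in DMSO/saline (1% DMSO final) was added before ADP or collagen, with doses set by titration. Read-out was aggregation extent (ADP, curve height) or rate (collagen, major slope) as % of saline control.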

Homo sapiens [3] = organism: Homo sapiens; test: In vitro inhibition of collagen stimulated platelet aggregation in human thrombocyte enriched plasma; assay type: functional; in short: as §2
[4] = Inhibition of phosphodiesterase 3 from guinea pig cardiac tissue at 1E-7-1E-4M or 1.0E-6 to 1E-3 M; set-up: species or system Cavia porcellus
In short: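 Fraction III cAMP-PDE from guinea pig heart or human platelets. Substrate [3H]cyclic AMP 1.0 μM at 30°C, with hydrolysis held to ≤10-20% and kept linear over 30 min. Compounds in DMSO, 2.5% final.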

[5] = Partition coefficient (logP); assay type: physicochemical; conditions: octanol/water
Phosphodiesterase 3 [6] = molecular target: T1, Phosphodiesterase 3 (Homo sapiens, UniProt Q14432+Q13370); test: Inhibition of Phosphodiesterase 3 from human platelets at 1E-7-1E-4M or 1.0E-6 to 1E-3 M
In short: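 Fraction III cAMP-PDE from guinea pig heart or human platelets. Substrate [3H]cyclic AMP 1.0 μM at 30°C, with hydrolysis held to ≤10-20% and kept linear over 30 min.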

Homo sapiens [7] = organism: Homo sapiens; test: In vitro inhibition of ADP stimulated platelet aggregation in human whole blood; assay type: functional
In short: (§3)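 Human whole blood from aspirin/NSAID-free fasted donors, read by impedance aggregometry 5 min after adding ADP or collagen. Aggregation expressed as % of control (2-6 replicates), plotted against log drug concentration; IC50 obtained by extrapolation.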

Homo sapiens [8] = organism: Homo sapiens; test: In vitro inhibition of collagen stimulated platelet aggregation in human whole blood; assay type: functional; in short: as §3
Phosphodiesterase 3 [9] = molecular target: T1, Phosphodiesterase 3; test: Inhibition of phosphodiesterase 3 from human platelets at 1E-7-1E-4M or 1.0E-6 to 1E-3 M
Canis familiaris [10] = test: Decrease in thrombus weight in anesthetized dog coronary artery; assay type: functional, Canis lupus familiaris
In short: (§4)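 Pentobarbital-anesthetized (32 mg/kg iv), ventilated dogs, allowed 30 min to stabilize. Continuous infusion of compound (1.0, 3.0 or 10.0 μg/kg/min) or saline began 15 min before 50 μA current was applied to an intraluminal electrode in the circumflex coronary artery. After 60 min of stimulation the animals were euthanized and the thrombus dissected and weighed. One treatment per animal.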

Canis familiaris [11] = test: (§5) Percentage increase in left ventricular contractility in anesthetized dog; assay type: functional, Canis lupus familiaris, Heart left ventricle
Canis familiaris [12] = organism: Canis familiaris; test: Weight of thrombus; assay type: functional, Canis lupus familiaris; in short: as §4
Canis familiaris [13] = test: as §5; assay type: functional, Canis lupus familiaris, Heart left ventricle; remark: listed apart in the source
Canis familiaris [14] = test: Hemodynamic activity in anesthetized dog as percent change in left ventricular myocardial activity from baseline (2271 mmHg/s) at 0.01 mg/kg administered intravenously; assay type: functional, Canis lupus familiaris, Heart left ventricle; conditions: route intravenous; in short: as §1
Canis familiaris [15] = test: Hemodynamic activity in anesthetized dog as percent change in left ventricular myocardial activity from baseline (2271 mmHg/s) at 0.001 mg/kg administered intravenously; assay type: functional, Canis lupus familiaris, Heart left ventricle; conditions: route intravenous; in short: as §1
Canis familiaris [16] = test: Hemodynamic activity in anesthetized dog as percent change from baseline (2271 mmHg/s) in left ventricular myocardial activity at 0.1 mg/kg administered intravenously; assay type: functional, Canis lupus familiaris, Heart left ventricle; conditions: route intravenous
Canis familiaris [17] = test: Hemodynamic activity in anesthetized dog as percent change in left ventricular myocardial activity from baseline (2271 mmHg/s) at 0.03 mg/kg administered intravenously; assay type: functional, Canis lupus familiaris, Heart left ventricle; conditions: route intravenous; in short: as §1
Canis familiaris [18] = test: Hemodynamic activity in anesthetized dog as percent change in left ventricular myocardial activity from baseline (2271 mmHg/s) at 0.003 mg/kg administered intravenously; assay type: functional, Canis lupus familiaris, Heart left ventricle; conditions: route intravenous; in short: as §1
Canis familiaris [19] = organism: Canis familiaris; test: Ratio of positive inotropic activity to peripheral Vasodilator activity in dogs; assay type: functional, Canis lupus familiaris
In short: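 Inotropic ED20 is the iv bolus dose giving a 20% rise in dP/dtmax in anesthetized dogs. Vasodilator ED20 is the bolus dose into the brachial cannula of a constant-flow perfused forelimb (pentobarbital 30 mg/kg iv then 3.0 mg/kg/h, heparinized) giving a 20% fall in perfusion pressure. Each ED20 was taken from its dose-response curve; the ratio is PI/PV.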

Canis familiaris [20] = test: Hemodynamic activity in anesthetized dog as percent change from baseline (2271 mmHg/s) in left ventricular myocardial activity at 0.3 mg/kg administered intravenously; assay type: functional, Canis lupus familiaris, Heart left ventricle; conditions: route intravenous
Canis familiaris [21] = test: Hemodynamic activity in anesthetized dog as percent change from baseline (2271 mmHg/s) in left ventricular myocardial activity at 1 mg/kg administered intravenously; assay type: functional, Canis lupus familiaris, Heart left ventricle; conditions: route intravenous
Canis familiaris [22] = test: Hemodynamic activity in anesthetized dog as percent change from baseline (2271 mmHg/s) in left ventricular myocardial activity at 3.1 mg/kg administered intravenously; assay type: functional, Canis lupus familiaris, Heart left ventricle; conditions: route intravenous
In short: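 Anaesthetised dogs were given one compound each, in ascending half-log iv doses 10 min apart, typically four to six doses. Each dose was dissolved in 0.9% saline or dilute HCl (0.1 or 1.0 N), made up with saline, and given as 0.1 mL/kg over 1 min after a 30-min control period. The readout was LV dP/dt_max from a differentiator amplifier, reported as maximum % change from control average ± SEM.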

Compound	IC50 (Homo sapiens [2])	IC50 (Homo sapiens [3])	logP [5]	IC50 (Homo sapiens [7])	IC50 (Homo sapiens [8])	Dose (Canis familiaris [1])	Change (Canis familiaris [16])	other results
CC1CC(=O)NN=C1/C=C/c1ccc(-n2cnc3ccccc32)cc1 (configuration not stated)						0.09 mg/kg		
CC(=O)Nc1ccc(/C=C/C2=NNC(=O)C(C)(C)C2)cc1	4000 nM	250 nM				1 mg/kg		
CC1CC(=O)N(C)N=C1/C=C/c1ccc(-n2ccnc2)cc1 (configuration not stated)						1 mg/kg		
Cc1cc(O)nnc1/C=C/c1ccc(-n2ccnc2)cc1						0.2 mg/kg		
CCC(=O)Nc1ccc(/C=C/C2=NNC(=O)CC2C)cc1 (configuration not stated)						0.2 mg/kg		
O=C1CCC(CCc2ccc(-n3ccnc3)cc2)=NN1						1 mg/kg		
O=C1CCC(/C=C/c2ccc(-n3cnc4c3CCCC4)cc2)=NN1	5000 nM	450 nM	2.47	1700 nM	1000 nM	0.1 mg/kg		
CC1CC(=O)NN=C1/C=C/c1ccc(N)cc1 (configuration not stated)						1 mg/kg		
CC1CC(O)=NN=C1c1ccc(-n2ccnc2)cc1 (configuration not stated) [CI-930]	4000 nM	10 nM	1.29	400 nM	45000 nM		149%	Change (Canis familiaris [14]): 51%; Change (Canis familiaris [15]): 11%; Change (Canis familiaris [17]): 124%; Change (Canis familiaris [18]): 25%
CCc1[nH]c(=O)[nH]c1C(=O)c1ccncc1 [PIROXIMONE]	60000 nM	15000 nM					41%	Change (Canis familiaris [14]): 8%; Change (Canis familiaris [20]): 93%; Change (Canis familiaris [21]): 144%; Change (Canis familiaris [17]): 16%
CC1CC(=O)NN=C1c1ccc(-n2cnc3c2CCCC3)cc1 (configuration not stated) [TETRAHYDROBENXIMIDAZOLE]	4000 nM	15 nM	2.52	500 nM	750 nM			IC50 [4]: 150 nM; IC50 (Phosphodiesterase 3 [9]): 110 nM

Second part, led by results:

IC50 (Homo sapiens [2])	IC50 (Homo sapiens [3])	logP [5]	IC50 (Homo sapiens [7])	IC50 (Homo sapiens [8])	Compound	Dose (Canis familiaris [1])	Change (Canis familiaris [16])	other results
30000 nM	1500 nM				Cc1ncn(-c2ccc(/C=C/C3=NNC(=O)CC3C)cc2)c1C (configuration not stated)	0.05 mg/kg		
6000 nM	600 nM	3.1			CC1CC(=O)NN=C1/C=C/c1ccc(-n2cnc3c2CCCC3)cc1 (configuration not stated)	0.05 mg/kg		IC50 [4]: 100 nM; IC50 (Phosphodiesterase 3 [6]): 18 nM
6000 nM	200 nM	1.21			O=C1CCC(/C=C/c2ccc(-n3ccnc3)cc2)=NN1	0.02 mg/kg		IC50 [4]: 1100 nM; IC50 (Phosphodiesterase 3 [9]): 400 nM
		1.27			CC(=O)Nc1ccc(/C=C/C2=NNC(=O)CC2C)cc1 (configuration not stated)	0.02 mg/kg		IC50 [4]: 2800 nM; IC50 (Phosphodiesterase 3 [6]): 870 nM
350 nM	150 nM	1.4	10 nM	400 nM	CC(Cl)C(=O)Nc1ccc(C2=NNC(=O)CC2C)cc1 (configuration not stated) [AMIPIZONE]			Inhibition (Canis familiaris [10]): 54% and 73% and 77%; Increase (Canis familiaris [11]): 10% and 23%; Thrombus weight (Canis familiaris [12]): 8.3 mg and 4.8 mg and 4.1 mg; Increase (Canis familiaris [13]): 3%
120000 nM	15000 nM				CSc1ccc(C(=O)c2[nH]c(=O)[nH]c2C)cc1 [ENOXIMONE]		19%	Change (Canis familiaris [14]): 5%; Ratio (Canis familiaris [19]): 0.58; Change (Canis familiaris [20]): 47%; Change (Canis familiaris [21]): 83%; Change (Canis familiaris [17]): 7%
20000 nM	3000 nM	0.96	8000 nM	17000 nM	O=C1CCC(c2ccc(-n3ccnc3)cc2)=NN1 [IMAZODAN]		74%	Change (Canis familiaris [14]): 10%; Change (Canis familiaris [20]): 127%; Change (Canis familiaris [21]): 147%; Change (Canis familiaris [17]): 37%
250000 nM	15000 nM		50000 nM	500000 nM	Nc1cc(-c2ccncc2)c[nH]c1=O [INAMRINONE]		9%	Change (Canis familiaris [20]): 32%; Change (Canis familiaris [21]): 85%; Change (Canis familiaris [22]): 165%
10000 nM	100 nM		9000 nM	350 nM	Cc1[nH]c(=O)c(C#N)cc1-c1ccncc1 [MILRINONE]		113%	Change (Canis familiaris [14]): 31%; Change (Canis familiaris [20]): 143%; Change (Canis familiaris [21]): 149%; Change (Canis familiaris [17]): 78%
